Article PMC9394215 (Journal for Immunotherapy of Cancer, 2022)
Like-named read-outs stand apart in the source and are kept apart here.

Tests used:
[1] = test system: melanoma (MaMel65) cells; assay: Extracellular eATP hydrolysis on live melanoma cells; assay type: cell-based, human; conditions: 1, 10, 100 µM, significant at 10 µM, 20 µM eATP
[2] = test system: melanoma (Ma-Mel-65) cell membrane preparations; assay: Malachite green assay, ATP hydrolysis by melanoma cell membrane preparations; assay type: biochemical, human; conditions: increasing concentrations of ceritinib, 50 µM ATP
In short: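 Crude membranes came from ~90% confluent MDA-MB-231 or Ma-Mel-65 cells. Cells were homogenised in Tris/EDTA/saccharose/PMSF buffer, pH 7.4, and centrifuged at 1000 g, then 48,000 g for 1 h at 4°C. Pellets were washed and stored at −80°C in 50 mM Tris-HCl, pH 7.4. ATP hydrolysis (50 µM ATP, HEPES/Ca/Mg pH 7.4) was run with increasing test compound concentrations for 15 min at 37°C. Phosphate was read by malachite green (600 nm); triplicates, n=3.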

[3] = patients, peroral; cited from earlier work
[4] = cited from earlier work
[5] = target: T1, Soluble CD73 (Homo sapiens, UniProt P21589); assay: CD73 assay with [2,8-3H]AMP; assay type: biochemical
T1 sequence (P21589 27-549 limits assumed): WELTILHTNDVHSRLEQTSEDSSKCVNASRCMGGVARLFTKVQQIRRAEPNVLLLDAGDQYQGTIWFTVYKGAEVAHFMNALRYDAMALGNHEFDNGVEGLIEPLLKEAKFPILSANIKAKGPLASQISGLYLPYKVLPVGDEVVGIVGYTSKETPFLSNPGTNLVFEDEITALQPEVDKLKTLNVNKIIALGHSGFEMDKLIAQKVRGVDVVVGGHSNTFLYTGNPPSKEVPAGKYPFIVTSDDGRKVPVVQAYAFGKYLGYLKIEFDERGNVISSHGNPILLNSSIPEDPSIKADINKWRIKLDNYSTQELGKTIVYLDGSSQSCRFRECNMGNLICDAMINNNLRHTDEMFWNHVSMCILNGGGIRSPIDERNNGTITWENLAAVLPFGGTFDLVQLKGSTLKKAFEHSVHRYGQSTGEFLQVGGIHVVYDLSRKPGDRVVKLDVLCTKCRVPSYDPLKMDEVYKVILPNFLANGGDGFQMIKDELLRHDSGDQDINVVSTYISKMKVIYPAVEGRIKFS
In short: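 A dilution series of test compound was incubated with soluble human CD73 (0.09 µg/mL) and 5.0 µM [2,8-3H]AMP in 25 mM Tris, 140 mM NaCl, 25 mM NaH2PO4, pH 7.4. Incubation ran 25 min at 37°C with shaking. Cold LaCl3/sodium acetate buffer (pH 4.0) precipitated phosphate and unconverted AMP over 30 min on ice. Samples were filtered through GF/B filters and the filtrate collected.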

[6] = target: T2, CD38 (Homo sapiens, UniProt P28907); assay: CD38 assay; assay type: biochemical
T2 sequence (P28907 43-300 limits assumed): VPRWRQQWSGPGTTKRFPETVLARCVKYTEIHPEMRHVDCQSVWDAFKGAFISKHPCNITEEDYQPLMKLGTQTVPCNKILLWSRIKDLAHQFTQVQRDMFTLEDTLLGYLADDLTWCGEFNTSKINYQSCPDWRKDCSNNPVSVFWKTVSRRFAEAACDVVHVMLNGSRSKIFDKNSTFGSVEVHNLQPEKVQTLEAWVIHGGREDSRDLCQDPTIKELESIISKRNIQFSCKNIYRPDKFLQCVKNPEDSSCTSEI
In short: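 Either CD38 (5 ng) or NPP5 (250 ng) was mixed with 50 µM test compound and 100 µM NAD+ as substrate. For CD38 the reaction buffer was 10 mM HEPES, pH 7.4.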

[7] = target: T3, human CD39 (Homo sapiens, UniProt P49961); assay type: biochemical
T3 sequence (P49961 1-510): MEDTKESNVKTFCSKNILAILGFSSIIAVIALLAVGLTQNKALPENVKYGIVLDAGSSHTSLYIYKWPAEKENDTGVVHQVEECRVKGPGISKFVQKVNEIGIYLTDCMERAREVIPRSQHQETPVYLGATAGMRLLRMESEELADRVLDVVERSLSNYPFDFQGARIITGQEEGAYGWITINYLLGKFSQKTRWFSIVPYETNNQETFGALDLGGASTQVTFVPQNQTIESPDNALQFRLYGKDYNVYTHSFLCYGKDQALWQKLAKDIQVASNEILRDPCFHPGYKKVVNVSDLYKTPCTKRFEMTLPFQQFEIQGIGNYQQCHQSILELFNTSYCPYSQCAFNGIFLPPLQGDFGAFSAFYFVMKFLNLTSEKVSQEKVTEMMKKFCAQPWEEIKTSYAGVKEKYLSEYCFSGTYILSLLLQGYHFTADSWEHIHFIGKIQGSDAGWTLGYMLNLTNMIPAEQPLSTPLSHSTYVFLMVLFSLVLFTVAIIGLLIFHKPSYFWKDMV
In short: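 CD39 came from human umbilical cord membranes (50.0 ng protein per well). Substrate was 50 µM ATP in 10 mM HEPES, 2 mM CaCl2, 1 mM MgCl2, pH 7.4, with ≤2% DMSO. Enzyme and test compound were preincubated 5 min at 37°C; reaction ran 15 min at 37°C. Malachite green/molybdate was added and A600 read after 20 min at 25°C, minus a heat-denatured enzyme blank. Screening was at 10 µM; curves spanned 0.1–300 µM; n=3.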

[8] = cited from earlier work; remark: listed apart in the source
[9] = test system: human PBMCs; assay: HPLC assay of ATPase activity; assay type: cell-based; conditions: ceritinib 50 µM and higher; 1 µM eATP
In short: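 PBMCs were isolated from buffy coats by density gradient. Cells (2×10^5) were pretreated with test compound (1, 10, 50, 100 µM) for 15 min at 37°C, then given 1 µM eATP (ATPase) or eAMP (AMPase) for 30 min at 37°C. Cells were removed and supernatants 10 kDa-filtered. Etheno-nucleotides were quantified by reversed-phase C8 HPLC (phosphate pH 6.0/methanol gradient; fluorescence 230/410 nm) against standards; singlets, n=2–3.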

[10] = ref 61 62; cited from earlier work
[11] = read-out: % inhibition at 50 µM

IC50 [5]: > 50 µM
inhibition at 50 µM [5, 11]: 33%
IC50 [6]: > 50 µM
inhibition at 50 µM [6, 11]: 19%
IC50 [7]: 11.3 ± 0.8 µM
inhibition at 10 µM ([7]; read-out: inhibition of human CD39): > 50%
SMILES: Cc1cc(Nc2ncc(Cl)c(Nc3ccccc3S(=O)(=O)C(C)C)n2)c(OC(C)C)cc1C1CCNCC1 [ceritinib, Ceritinib]
inhibition of hydrolysis of eATP added to live cells [1]: concentration-dependent inhibition
ATPase activity of cancer cell membranes [2]: decreased significantly
maximum plasma levels [3]: up to 1.4 µM
average concentration in tumor tissue ([4]; brain tumor patients, after the 10th applied dose, steady state): 36 µM
range of concentration in tumor tissue ([4]; brain tumor patients, after the 10th applied dose): 2 to 139 µM
average concentration in tumor tissue ([4]; brain tumors, steady-state conditions): 36 nmol/g
concentration in tumor tissues in some patients [4]: above 100 µM
pharmacokinetics in mice versus humans [8]: comparable pharmacokinetics
formation of eAMP from eATP by PBMCs [9]: completely blocked
brain permeation [10]: some brain permeation
